According to ChEMBL document CHEMBL2169820, “Synthesis and biological activities of polyquinoline derivatives: new Bcl-2 family protein modulators” (Eur J Med Chem, 2012):
The source made the active and inactive calls. The calls are words filed in the database; no cut-off is given here.

Tests used:
Bcl-2-related protein A1 = target: T1, Bcl-2-related protein A1 (Homo sapiens, UniProt Q16548); assay: Inhibition of GST-tagged recombinant Bfl1 interaction with biotinylated Bim peptide by ELISA based competitive binding assay
T1 sequence (Q16548 whole entry): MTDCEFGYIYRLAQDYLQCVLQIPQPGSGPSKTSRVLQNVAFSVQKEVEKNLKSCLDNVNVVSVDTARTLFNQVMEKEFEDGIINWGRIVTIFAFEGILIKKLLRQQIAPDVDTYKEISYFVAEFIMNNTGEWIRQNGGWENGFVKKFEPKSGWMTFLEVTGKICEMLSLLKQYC
How it was run: (§1)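 Plates coated with anti-GST antibody (1 µg/mL, overnight, 4 °C), blocked in PBS/1% BSA. GST-tagged Bcl-xL, Bcl-2, Bfl-1 or Mcl-1 (10 ng/mL) bound 2 h, RT. Compound added for 1 h, then biotinylated Bim peptide (1 nM) for 1 h. HRP-streptavidin detection, acid stop, OD 450 nm; EC50 derived.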

[1] = target: Induced myeloid leukemia cell differentiation protein Mcl-1 (Homo sapiens, UniProt Q07820); assay: Inhibition of GST-tagged recombinant Mcl1 interaction with biotinylated Bim peptide by ELISA based competitive binding assay; how it was run: as §1
Sequence of Induced myeloid leukemia cell differentiation protein Mcl-1 (Q07820 whole entry): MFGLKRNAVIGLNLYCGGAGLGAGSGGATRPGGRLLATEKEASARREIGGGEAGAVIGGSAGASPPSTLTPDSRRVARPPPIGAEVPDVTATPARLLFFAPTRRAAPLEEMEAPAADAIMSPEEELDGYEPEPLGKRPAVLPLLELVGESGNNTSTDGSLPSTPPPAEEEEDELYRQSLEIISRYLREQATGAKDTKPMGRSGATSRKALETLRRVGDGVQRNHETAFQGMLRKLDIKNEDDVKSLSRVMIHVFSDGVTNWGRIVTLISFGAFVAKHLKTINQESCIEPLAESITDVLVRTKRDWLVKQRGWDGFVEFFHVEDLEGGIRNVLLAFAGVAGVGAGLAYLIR

[2] = target: Apoptosis regulator Bcl-2 (Homo sapiens, UniProt P10415); assay: Inhibition of GST-tagged recombinant Bcl2 interaction with biotinylated Bim peptide by ELISA based competitive binding assay; how it was run: as §1
Sequence of Apoptosis regulator Bcl-2 (P10415 whole entry): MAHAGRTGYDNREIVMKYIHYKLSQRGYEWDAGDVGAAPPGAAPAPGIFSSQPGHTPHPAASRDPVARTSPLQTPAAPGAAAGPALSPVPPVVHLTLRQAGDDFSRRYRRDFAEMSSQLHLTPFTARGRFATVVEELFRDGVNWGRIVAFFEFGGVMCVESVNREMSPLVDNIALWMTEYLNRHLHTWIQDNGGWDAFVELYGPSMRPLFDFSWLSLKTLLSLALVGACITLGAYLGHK

Bcl-2-like protein 1 [3] = target: T2, Bcl-2-like protein 1 (Homo sapiens, UniProt Q07817); assay: Inhibition of GST-tagged recombinant Bcl-XL interaction with biotinylated Bim peptide by ELISA based competitive binding assay; how it was run: as §1
T2 sequence (Q07817 whole entry): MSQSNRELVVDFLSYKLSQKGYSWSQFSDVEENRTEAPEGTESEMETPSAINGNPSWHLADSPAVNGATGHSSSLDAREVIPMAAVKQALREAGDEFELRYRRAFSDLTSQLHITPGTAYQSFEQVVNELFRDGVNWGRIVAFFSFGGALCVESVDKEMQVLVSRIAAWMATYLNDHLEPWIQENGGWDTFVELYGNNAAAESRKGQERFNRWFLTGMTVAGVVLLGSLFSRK

BP3 [4] = assay: Induction of apoptosis in human BP3 cells at 10 uM incubated for 24 hrs by Annexin V and propidium iodide staining based FACS method; assay type: functional, cell-based
How it was run: (§2)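 Tumour lines grown in RPMI with 10% FBS, 2 mM glutamine, 10 mM Hepes and gentamicin; PBMC from healthy donors, purified on Ficoll gradient, same medium. Cells exposed 24 h, then Annexin V/propidium iodide labelling and flow cytometry. Specific viability = (% viable treated × 100)/% viable untreated.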

Bcl-2-like protein 1 [5] = target: T2, Bcl-2-like protein 1; assay: Inhibition of Bcl-XL-mediated cell death reduction expressed in serum starved mouse 3T3 cells assessed as residual cell viability at 5 uM incubated for 96 hrs by propidium iodide staining based FACS method; details: NIH3T3
How it was run: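 3T3 cells infected with pMig-hBcl-xL vector to overexpress human Bcl-xL, maintained in DMEM/10% FBS. Compound 5 µM given under serum starvation; % residual viability scored at 96 h by propidium iodide staining and FACS.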

RS4-11 [6] = assay: Induction of apoptosis in human RS4:11 cells at 10 uM incubated for 24 hrs by Annexin V and propidium iodide staining based FACS method; assay type: functional, cell-based; how it was run: as §2
IM-9 [7] = assay: Induction of apoptosis in human IM9 cells at 10 uM incubated for 24 hrs by Annexin V and propidium iodide staining based FACS method; assay type: functional, cell-based; how it was run: as §2
MEF [8] = assay: Induction of cell death in mouse MEF cells containing Bax/Bak double knock out at 1.25 to 10 uM by Annexin V and propidium iodide staining based FACS method; assay type: functional
How it was run: (§3)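 Wild-type and DKO MEFs kept in DMEM with 10% FBS, 2 mM glutamine, 10 mM Hepes and gentamicin. Cultured in medium alone or with compound, staurosporine 1 µM as reference. Viability read by flow cytometry; mean ± SEM of 3 independent experiments.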

PBMC = assay: Induction of apoptosis in human PBMCs at 5 or 10 uM incubated for 24 hrs by Annexin V and propidium iodide staining based FACS method; assay type: cell-based; how it was run: as §2
MEF [9] = assay: Induction of cell death in mouse MEF cells containing Bax/Bak double knock out at 1 uM by Annexin V and propidium iodide staining based FACS method; assay type: functional
How it was run: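 Wild-type and Bax/Bak double-knockout MEFs were grown in DMEM with 10% FBS, 2 mM glutamine, 10 mM Hepes and gentamicin. They were treated for 24 h and stained with propidium iodide, with or without Annexin V, then analysed by flow cytometry. Data are mean ± SEM of 3 independent experiments.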

MEF [10] = assay: Induction of cell death in mouse MEF cells containing Bax/Bak double knock out at 10 uM by Annexin V and propidium iodide staining based FACS method; assay type: functional; how it was run: as §3
RS4-11 [11] = assay: Induction of apoptosis in human RS4:11 cells at 5 uM incubated for 24 hrs by Annexin V and propidium iodide staining based FACS method; assay type: functional, cell-based
How it was run: (§4)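 Cells grown in RPMI with 10% FBS, 2 mM glutamine, 10 mM Hepes and gentamicin. Exposed to compound for 24 h, then labelled with Annexin V and propidium iodide and read by flow cytometry. Specific viability = (% viable treated × 100)/% viable untreated.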

IM-9 [12] = assay: Induction of apoptosis in human IM9 cells at 5 uM incubated for 24 hrs by Annexin V and propidium iodide staining based FACS method; assay type: functional, cell-based; how it was run: as §4
BP3 [13] = assay: Induction of apoptosis in human BP3 cells at 5 uM incubated for 24 hrs by Annexin V and propidium iodide staining based FACS method; assay type: functional, cell-based; how it was run: as §4

## CCCOc1ccc2c(C(C)C)cc(-c3cc4ccccc4nc3N3CCOCC3)cc2n1
Bcl-2-related protein A1
  EC50: 8.2 µM
[1]
  EC50: 7.9 µM
[2]
  EC50: 9.2 µM
Bcl-2-like protein 1 [3]
  EC50: > 100 µM
BP3 [4]
  Activity: inactive
Bcl-2-like protein 1 [5]
  Activity: 32.7%

## CCCOc1ccc2c(C(C)C)cc(-c3cc4c(C(C)C)cc(-c5cc6ccccc6nc5N5CCOCC5)cc4nc3OCCC)cc2n1
Bcl-2-like protein 1 [5]
  Activity: 92.3%

## CCOc1nc2cc(-c3cc4ccccc4nc3N3CCCC3)cc(C(C)C)c2cc1-c1cc(C(C)C)c2ccc(N3CCCC3)nc2c1
Bcl-2-like protein 1 [5]
  Activity: 95.1%

## CCOc1ccc2c(C(C)C)cc(-c3cc4ccccc4nc3N3CCOCC3)cc2n1
Bcl-2-related protein A1
  EC50: 24 µM
[1]
  EC50: 3.5 µM
[2]
  EC50: 2.7 µM
Bcl-2-like protein 1 [3]
  EC50: 14.6 µM
RS4-11 [6]
  Activity: inactive
IM-9 [7]
  Activity: inactive
BP3 [4]
  Activity: inactive
Bcl-2-like protein 1 [5]
  Activity: 37.9%

## CCCOc1nc2ccccc2cc1-c1cc(C(C)C)c2cc(-c3cc(C(C)C)c4ccc(N5CCOCC5)nc4c3)c(OCCC)nc2c1
Bcl-2-like protein 1 [5]
  Activity: 92.9%

## CCCOc1nc2ccccc2cc1-c1cc(C(C)C)c2ccc(N3CCCC3)nc2c1
Bcl-2-like protein 1 [5]
  Activity: 86.8%

## CCCOc1ccc2c(C(C)C)cc(-c3cc4c(C(C)C)cc(-c5cc6ccccc6nc5N5CCCC5)cc4nc3OCCC)cc2n1
Bcl-2-like protein 1 [5]
  Activity: 92.8%

## CCOc1ccc2c(C(C)C)cc(-c3cc4ccccc4nc3N3CCCC3)cc2n1
Bcl-2-related protein A1
  EC50: 25.5 µM
[1]
  EC50: 2.1 µM
[2]
  EC50: 3.5 µM
Bcl-2-like protein 1 [3]
  EC50: 6.2 µM
MEF [8]
  Activity: inactive
PBMC
  Activity: Non-toxic
RS4-11 [6]
  Activity: Active
IM-9 [7]
  Activity: Active
BP3 [4]
  Activity: inactive
Bcl-2-like protein 1 [5]
  Activity: 0.42%

## CCCOc1nc2cc(-c3cc4ccccc4nc3N3CCCC3)cc(C(C)C)c2cc1-c1cc(C(C)C)c2ccc(N3CCOCC3)nc2c1
Bcl-2-like protein 1 [5]
  Activity: 96.5%

## CCOc1nc2cccc(C(C)C)c2cc1-c1cc(C(C)C)c2ccc(N3CCCC3)nc2c1
Bcl-2-like protein 1 [5]
  Activity: 91.6%

## CN[C@@H]1C[C@H]2O[C@@](C)([C@@H]1OC)n1c3ccccc3c3c4c(c5c6ccccc6n2c5c31)C(=O)NC4
MEF [9]
  Activity: Active

## CCCOc1nc2ccccc2cc1-c1cc(C(C)C)c2cc(-c3cc(C(C)C)c4ccc(N5CCCC5)nc4c3)c(OCCC)nc2c1
Bcl-2-like protein 1 [5]
  Activity: 94.6%

## CCOc1nc2cc(-c3cc4ccccc4nc3N3CCOCC3)cc(C(C)C)c2cc1-c1cc(C(C)C)c2ccc(N3CCCC3)nc2c1
Bcl-2-like protein 1 [5]
  Activity: 92.2%

## CC(C)c1cc(-c2cc3ccccc3nc2N2CCOCC2)cc2nc(N3CCOCC3)ccc12
Bcl-2-like protein 1 [5]
  Activity: 67.9%

## CCCOc1nc2ccccc2cc1-c1cc(C(C)C)c2ccc(N3CCOCC3)nc2c1
Bcl-2-related protein A1
  EC50: 17.8 µM
[1]
  EC50: 11.6 µM
[2]
  EC50: 6.6 µM
Bcl-2-like protein 1 [3]
  EC50: > 100 µM
RS4-11 [6]
  Activity: inactive
IM-9 [7]
  Activity: inactive
BP3 [4]
  Activity: inactive
Bcl-2-like protein 1 [5]
  Activity: 55.5%

## CCOc1nc2cc(-c3cc4ccccc4nc3N3CCOCC3)cc(C(C)C)c2cc1-c1cc(C(C)C)c2ccc(N3CCOCC3)nc2c1
Bcl-2-like protein 1 [5]
  Activity: 96.5%

## CCOc1ccc2c(C(C)C)cc(-c3cc4c(C(C)C)cc(-c5cc6ccccc6nc5N5CCCC5)cc4nc3OCC)cc2n1
Bcl-2-like protein 1 [5]
  Activity: 95.3%

## CCOc1nc2ccccc2cc1-c1cc(C(C)C)c2cc(-c3cc(C(C)C)c4ccc(N5CCCC5)nc4c3)c(OCC)nc2c1
Bcl-2-like protein 1 [5]
  Activity: 92.3%

## CCOc1nc2cccc(C(C)C)c2cc1-c1cc(C(C)C)c2ccc(N3CCOCC3)nc2c1
Bcl-2-like protein 1 [5]
  Activity: 70.3%

## CCOc1nc2cc(-c3cc4ccccc4nc3N3CCCC3)cc(C(C)C)c2cc1-c1cc(C(C)C)c2ccc(N3CCOCC3)nc2c1
Bcl-2-like protein 1 [5]
  Activity: 91%

## CCCOc1ccc2c(C(C)C)cc(-c3cc4ccccc4nc3N3CCCC3)cc2n1
Bcl-2-like protein 1 [5]
  Activity: 84.4%

## COC1=CC(c2cc3ccccc3[nH]2)=N/C1=C\c1[nH]c(C)cc1C [OBATOCLAX]
Bcl-2-related protein A1
  EC50: 0.6 µM
[1]
  EC50: 0.5 µM
[2]
  EC50: 0.3 µM
Bcl-2-like protein 1 [3]
  EC50: 0.9 µM
MEF [10]
  Activity: inactive
RS4-11 [6]
  Activity: Active
IM-9 [7]
  Activity: Active
BP3 [4]
  Activity: Active

## CC(C)=CCC[C@]1(C)C=Cc2c(O)c3c(c(CC=C(C)C)c2O1)O[C@]12C(=C[C@@H]4C[C@H]1C(C)(C)O[C@@]2(C/C=C(/C)C(=O)O)C4=O)C3=O
MEF [9]
  Activity: Active
RS4-11 [11]
  Activity: inactive
IM-9 [12]
  Activity: inactive
BP3 [13]
  Activity: inactive

## CN(C)CC[C@H](CSc1ccccc1)Nc1ccc(S(=O)(=O)NC(=O)c2ccc(N3CCN(Cc4ccccc4-c4ccc(Cl)cc4)CC3)cc2)cc1[N+](=O)[O-]
MEF [10]
  Activity: inactive
RS4-11 [6]
  Activity: Active
IM-9 [7]
  Activity: Active
BP3 [4]
  Activity: Active

## CCCOc1nc2cc(-c3cc4ccccc4nc3N3CCCC3)cc(C(C)C)c2cc1-c1cc(C(C)C)c2ccc(OCC)nc2c1
Bcl-2-like protein 1 [5]
  Activity: 94.5%

## CCCOc1nc2cc(-c3cc4ccccc4nc3N3CCOCC3)cc(C(C)C)c2cc1-c1cc(C(C)C)c2ccc(N3CCCC3)nc2c1
Bcl-2-like protein 1 [5]
  Activity: 93.4%

## CCCOc1nc2cc(-c3cc4ccccc4nc3N3CCOCC3)cc(C(C)C)c2cc1-c1cc(C(C)C)c2ccc(N3CCOCC3)nc2c1
Bcl-2-like protein 1 [5]
  Activity: 81.6%

## CCCOc1nc2cc(-c3cc4ccccc4nc3N3CCCC3)cc(C(C)C)c2cc1-c1cc(C(C)C)c2ccc(N3CCCC3)nc2c1
Bcl-2-like protein 1 [5]
  Activity: 90.5%

## CC(C)c1cc(-c2cc3ccccc3nc2N2CCCC2)cc2nc(N3CCCC3)ccc12
Bcl-2-related protein A1
  EC50: 21.5 µM
[1]
  EC50: 2.3 µM
[2]
  EC50: 1.4 µM
Bcl-2-like protein 1 [3]
  EC50: > 100 µM
RS4-11 [6]
  Activity: inactive
IM-9 [7]
  Activity: inactive
BP3 [4]
  Activity: inactive
Bcl-2-like protein 1 [5]
  Activity: 4.37%

## CCCOc1ccc2c(C(C)C)cc(-c3cc4c(C(C)C)cc(-c5cc6ccccc6nc5N5CCCC5)cc4nc3OCC)cc2n1
Bcl-2-like protein 1 [5]
  Activity: 96.4%

## CCOc1nc2ccccc2cc1-c1cc(C(C)C)c2cc(-c3cc(C(C)C)c4ccc(N5CCOCC5)nc4c3)c(OCC)nc2c1
Bcl-2-like protein 1 [5]
  Activity: 93.6%

## CCCOc1nc2cc(-c3cc4ccccc4nc3N3CCOCC3)cc(C(C)C)c2cc1-c1cc(C(C)C)c2ccc(OCC)nc2c1
Bcl-2-like protein 1 [5]
  Activity: 95.2%
